Series [1] is described as follows: Cytotoxicity against human MES-SA cells after 72 hrs by Presto Blue assay. It counts as functional, cell-based. A digest of the protocol:
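MES-SA and doxorubicin-resistant MES-SA/dx5 cells exposed for 72 h, then PrestoBlue added for 3 h at 37 °C, absorbance read at 570 and 600 nm. IC50 by median-effect analysis of six or seven concentrations; mean ± STDEV of three to six independent experiments.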

Series [2] can be described thus: Resistance factor, ratio of IC50 for human KB-VIN10 cells to IC50 for human KB cells. It counts as functional.
Series [3] can be described thus: Cytotoxicity against human HEL299 cells. The following applies: HEL 299. It counts as cell-based.
For series [4], the system named is Mus musculus. As to the kind of experiment: Toxicity in nude mouse xenografted with human A549 cells assessed as body weight loss at 25 mg/kg, iv qd administered 4 days measured for 20 days. It counts as organism-based. Details: dose 25 mg/kg, route intravenous. The following applies: in vivo, 480 h. In general terms: In xenograft studies the graft and the host belong to different species.

Series [5] in a line: Cell cycle arrest in human CL141T cells assessed as accumulation at S phase at 1 x IC50 to 2 x IC50 after 24 hrs by propidium iodide staining-based FACS flow cytometric analysis. It counts as functional. A digest of the protocol:
(§1)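 CL141T cells treated at 0.5-, 1- and 2-fold IC50 for 24, 48 and 72 h. Cells fixed in ice-cold 70% EtOH, then stained with 4 μg/mL propidium iodide in PBS with 1% Triton X-100 and 0.1 mg/mL RNase A. Phase distribution from flow cytometry DNA histograms; sub-G1 fraction scored as well.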
Background: In flow cytometry, cells or beads pass a laser one at a time.

A short description of series [6]: Cytotoxicity against human KB-VIN10 cells after 72 hrs by Alamar blue assay. The following applies: KB-VIN10, 72 h. Background: The colour change of resazurin is a common sign of viable cells or microbes.
For the next series, the system named is CCRF-CEM. Put plainly: Cytotoxicity against human CCRF-CEM cells after 72 hrs by XTT assay. The format is functional, cell-based. The procedure, abridged: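 CCRF-CEM T-ALL cells incubated with compound for 72 h. XTT with phenazine methosulfate then added for 6 h at 37 °C, absorbance read at 450 and 630 nm. IC50 from six or seven concentrations by median-effect analysis; mean ± STDEV, n = 3.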

In series [7] the target is T1, DNA topoisomerase 1 (Homo sapiens) (UniProt P11387).
T1 sequence (whole entry): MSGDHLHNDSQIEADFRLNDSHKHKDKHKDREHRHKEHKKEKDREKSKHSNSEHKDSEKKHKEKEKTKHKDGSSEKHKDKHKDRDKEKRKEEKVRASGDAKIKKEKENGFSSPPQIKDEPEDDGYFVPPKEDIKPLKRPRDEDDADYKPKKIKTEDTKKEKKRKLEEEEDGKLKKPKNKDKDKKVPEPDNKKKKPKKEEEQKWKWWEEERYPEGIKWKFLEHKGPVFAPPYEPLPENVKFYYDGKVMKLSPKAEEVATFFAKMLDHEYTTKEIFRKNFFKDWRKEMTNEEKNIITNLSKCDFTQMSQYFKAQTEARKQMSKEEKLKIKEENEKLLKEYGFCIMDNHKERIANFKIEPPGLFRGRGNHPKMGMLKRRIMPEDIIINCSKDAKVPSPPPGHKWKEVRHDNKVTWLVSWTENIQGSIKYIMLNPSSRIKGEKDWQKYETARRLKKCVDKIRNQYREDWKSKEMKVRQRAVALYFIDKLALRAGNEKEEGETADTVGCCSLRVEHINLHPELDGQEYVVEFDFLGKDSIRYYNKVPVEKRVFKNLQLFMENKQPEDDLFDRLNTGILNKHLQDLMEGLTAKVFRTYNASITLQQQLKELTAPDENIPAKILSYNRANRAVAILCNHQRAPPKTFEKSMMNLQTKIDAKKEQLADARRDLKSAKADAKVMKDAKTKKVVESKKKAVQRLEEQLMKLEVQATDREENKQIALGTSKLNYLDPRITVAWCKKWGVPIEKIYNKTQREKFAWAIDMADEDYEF
Put plainly: Inhibition of DNA topoisomerase 1 (unknown origin)-mediated relaxation of supercoiled pHOT DNA at 25 to 200 uM after 30 to 45 mins by agarose gel electrophoresis. The procedure, abridged: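 Supercoiled pHOT DNA (200 ng) and compound in 10 mM Tris-HCl pH 7.9 with 1 mM EDTA at 37 °C. Reaction started with 1 unit topo I, run 30−45 min, stopped with 10% SDS. Products separated on 1% agarose at 50 V for 90 min and stained with ethidium bromide.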

Series [8] concerns NCI-H460. As to the kind of experiment: Induction of apoptosis in human H460 cells assessed as increase in apoptotic cells at IC50 after 72 hrs by annexin V-FITC/propidium iodide staining-based FACS flow cytometric analysis (reference value: 9.29%). The format is functional.
Another series has as its system A549. As to the kind of experiment: Cytotoxicity against human A549 cells after 72 hrs by Alamar blue assay. It counts as functional, cell-based. To be noted: A549, 72 h. A digest of the protocol:
(§2)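 Cells exposed to compound for 72 h, then Alamar blue added with a further 10−12 h at 37 °C and a spectrophotometric read. IC50 from six or seven concentrations by median-effect analysis; mean ± STDEV, n = 3. CL141T is a line derived from a patient lung tumor passaged as a SCID mouse xenograft.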

The test system of series [9] is NCI-H460. Put plainly: Induction of apoptosis in human H460 cells assessed as increase in cleaved caspase 3 expression at IC50 after 24 to 72 hrs by Western blotting analysis. The format is functional, cell-based. The procedure, abridged:
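H460 cells treated at IC50 for 24 and 72 h. Lysate proteins separated by SDS-PAGE and blotted to nitrocellulose, blocked in 5% milk/PBST. Primary antibodies to caspase-3, caspase-7, PARP (full-length and cleaved) and β-actin applied for 1 h at room temperature or overnight at 4 °C; HRP secondary with ECL detection.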

Series [10] can be described thus: Cell cycle arrest in human CL141T cells assessed as accumulation at S phase at 0.5 x IC50 after 24 hrs by propidium iodide staining-based FACS flow cytometric analysis. It counts as functional. A digest of the protocol: as §1
Series [11] in a line: Cell cycle arrest in human CL141T cells assessed as accumulation at sub-G1 phase at 0.5 x IC50 to 2 x IC50 after 72 hrs by propidium iodide staining-based FACS flow cytometric analysis. The format is functional. A digest of the protocol: as §1
Series [12] can be described thus: Cytotoxicity against human H460 cells after 72 hrs by Alamar blue assay. To be noted: NCI-H460, 72 h. It counts as functional, cell-based. A digest of the protocol:
as §2

Another series has as its system PC-3. As to the kind of experiment: Cytotoxicity against human PC3 cells after 72 hrs by Alamar blue assay. The format is functional, cell-based. The following applies: PC-3, 72 h. The procedure, abridged:
as §2

Series [13] concerns Mus musculus. As to the kind of experiment: Toxicity in nude mouse xenografted with human HT-29 cells assessed as body weight loss at 25 mg/kg, iv qd administered 4 days measured for 20 days. It counts as organism-based. The arrangement: dose 25 mg/kg, route intravenous. The following applies: in vivo, 480 h.
The target in series [14] is DNA topoisomerase 2-alpha (Homo sapiens) (UniProt P11388). As to the kind of experiment: Inhibition of DNA topoisomerase 2 (unknown origin)-mediated relaxation of supercoiled pHOT DNA after 30 to 45 mins by agarose gel electrophoresis. The procedure, abridged: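 Supercoiled pHOT DNA (125 ng) with compound in buffer stated as 0.5 M Tris-HCl pH 8.0, 1.5 M NaCl, 100 mM MgCl2, 5 mM DTT, 300 μg/mL BSA, 20 mM ATP, at 37 °C. Methods state 6 units topo II, figure legend 5 units; 30−45 min, SDS stop. Products run on 1% agarose and stained with ethidium bromide.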
Chain of DNA topoisomerase 2-alpha (Homo sapiens) (P11388 whole entry): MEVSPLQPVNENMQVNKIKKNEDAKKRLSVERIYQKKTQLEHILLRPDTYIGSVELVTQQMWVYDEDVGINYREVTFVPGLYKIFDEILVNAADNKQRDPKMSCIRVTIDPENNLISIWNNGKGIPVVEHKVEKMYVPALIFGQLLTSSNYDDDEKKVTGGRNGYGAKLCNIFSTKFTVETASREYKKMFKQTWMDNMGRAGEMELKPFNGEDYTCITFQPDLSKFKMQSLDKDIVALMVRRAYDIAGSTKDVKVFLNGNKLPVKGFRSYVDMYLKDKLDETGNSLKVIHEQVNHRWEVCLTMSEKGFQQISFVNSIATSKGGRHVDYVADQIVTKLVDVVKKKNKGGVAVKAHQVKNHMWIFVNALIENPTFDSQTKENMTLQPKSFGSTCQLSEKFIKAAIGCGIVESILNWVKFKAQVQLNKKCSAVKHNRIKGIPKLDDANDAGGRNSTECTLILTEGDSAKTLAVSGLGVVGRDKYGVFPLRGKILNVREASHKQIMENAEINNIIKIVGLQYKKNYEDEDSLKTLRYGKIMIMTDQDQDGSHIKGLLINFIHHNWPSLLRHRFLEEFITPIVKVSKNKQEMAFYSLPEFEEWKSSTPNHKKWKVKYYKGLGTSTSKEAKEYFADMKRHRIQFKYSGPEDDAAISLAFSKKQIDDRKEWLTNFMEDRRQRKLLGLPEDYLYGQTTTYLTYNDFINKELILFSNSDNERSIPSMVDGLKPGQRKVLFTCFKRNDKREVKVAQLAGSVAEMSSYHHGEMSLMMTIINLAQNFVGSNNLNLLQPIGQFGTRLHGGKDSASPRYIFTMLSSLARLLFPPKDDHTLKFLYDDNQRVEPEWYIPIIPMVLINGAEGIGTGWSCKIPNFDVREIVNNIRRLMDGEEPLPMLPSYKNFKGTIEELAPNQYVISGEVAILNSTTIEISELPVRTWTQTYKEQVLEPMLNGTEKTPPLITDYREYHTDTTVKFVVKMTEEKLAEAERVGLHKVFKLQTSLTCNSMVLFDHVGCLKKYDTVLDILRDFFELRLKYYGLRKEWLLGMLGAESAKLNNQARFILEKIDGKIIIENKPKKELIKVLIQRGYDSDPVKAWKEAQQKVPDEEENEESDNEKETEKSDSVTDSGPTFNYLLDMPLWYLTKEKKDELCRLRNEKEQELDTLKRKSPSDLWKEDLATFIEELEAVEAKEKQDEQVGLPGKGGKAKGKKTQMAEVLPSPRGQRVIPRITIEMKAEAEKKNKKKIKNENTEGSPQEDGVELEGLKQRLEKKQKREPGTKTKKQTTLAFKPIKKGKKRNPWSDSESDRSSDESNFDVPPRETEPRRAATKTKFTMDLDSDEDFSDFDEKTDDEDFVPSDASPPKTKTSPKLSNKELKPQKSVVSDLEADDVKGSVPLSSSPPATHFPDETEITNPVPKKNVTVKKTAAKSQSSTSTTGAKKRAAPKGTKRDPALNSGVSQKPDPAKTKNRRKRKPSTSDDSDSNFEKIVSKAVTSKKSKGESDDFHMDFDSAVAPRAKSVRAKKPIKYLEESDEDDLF

Series [15] concerns NCI-H460. As to the kind of experiment: Induction of apoptosis in human H460 cells assessed as increase in apoptotic cells at IC50 after 24 hrs by annexin V-FITC/propidium iodide staining-based FACS flow cytometric analysis (reference value: 4.1%). It counts as functional.
Another series relates to HT-29. Put plainly: Cytotoxicity against human HT-29 cells after 72 hrs by Alamar blue assay. The format is functional, cell-based. The following applies: HT-29, 72 h. The procedure, abridged: as §2

The source made the active and inactive calls. No cut-off for these calls is given here.

For `Cc1c(CO)c(CO)c2n1Cc1c(c3ccccc3n1C)C2`, the IC50 (in general, the concentration that gives 50% inhibition) in [1] was 240 nM; in series [3], 2790 nM; in [6], 1310 nM; in the series with CCRF-CEM it was 40 nM; with A549, 1140 nM; in series [12], 380 nM. Moreover, the IC50 was determined as 610 nM with PC-3 and 3350 nM with HT-29. Moreover, in [2], the “Ratio IC50” value is on record as 0.52. Further, the Activity entry in the series with Mus musculus [4] is “Toxic”; in the series on NCI-H460 [8] it was 61.35%; with Mus musculus [13], “Toxic”; in the series with NCI-H460 [15], 15.09%. The outcome (in series [5]; in the series on NCI-H460 [9]; in [10]; in [11]) was Active. In addition, the inhibition entry in series [7] is “Active”. The inhibition result in [14] was “Dose-dependent effect”.

The values are drawn from ChEMBL document CHEMBL2331340, “Novel antitumor indolizino[6,7-b]indoles with multiple modes of action: DNA cross-linking and topoisomerase I and II inhibition” (J Med Chem, 2013).
